{"data": "Assay results gathered from unrelated publications", "FLT3 ITD": "Receptor-type tyrosine-protein kinase FLT3 (FLT3, Homo sapiens, UniProt P36888, ITD)", "TNKS2": "Poly [ADP-ribose] polymerase tankyrase-2 (TNKS2, Homo sapiens, UniProt Q9H2K2)", "TOP2A": "DNA topoisomerase 2-alpha (TOP2A, Homo sapiens, UniProt P11388)", "note": "Compare with care: the assays were run in different laboratories."}
{"SMILES": "Cn1cc(C2=C(c3cn(CCCSC(=N)N)c4ccccc34)C(=O)NC2=O)c2ccccc21", "target": "Mitogen-activated protein kinase kinase kinase 8 (MAP3K8, Homo sapiens, UniProt P41279)", "assay": "enzyme activity, inhibitor", "IC50 [nM]": 11000}
{"SMILES": "O=C(NC1CCCCC1)c1ccc(-c2nc3ccc4[nH]ncc4c3c3c2CCCC3)cc1", "target": "FLT3 ITD", "assay": "enzyme activity, inhibitor", "IC50 [nM]": "> 1000"}
{"SMILES": "CNC(=O)[C@H](Cc1c[nH]c2ccccc12)NC(=O)[C@@H](CC(=O)NO)CC(C)C", "target": "Stromelysin-1 (MMP3, Homo sapiens, UniProt P08254)", "assay": "enzyme activity, inhibitor", "IC50 [nM]": 12.5}
{"SMILES": "CN(C)CCNC(=O)c1ccc(-c2nc3ccc4[nH]ncc4c3c3c2CCC3)cc1", "target": "FLT3 ITD", "assay": "enzyme activity, inhibitor", "IC50 [nM]": 659}
{"SMILES": "CC(C)(O)c1ccc(-c2nc3cc(NC(=O)c4cnc(OCc5ccccc5)nc4)ccc3c(=O)[nH]2)cc1", "target": "TNKS2", "assay": "enzyme activity, inhibitor", "IC50 [nM]": 16.3}
{"SMILES": "CN1CCC(CNc2ccc3ncc(-c4cccc(OC(F)(F)F)c4)n3n2)CC1", "target": "5-hydroxytryptamine receptor 2B (HTR2B, Homo sapiens, UniProt P41595)", "assay": "calcium signal, antagonist", "IC50 [nM]": 2810}
{"SMILES": "Cc1cc(C(=O)N2CC(N3CCN(C(=O)c4nccs4)CC3)C2)ccc1-c1ccc(F)c(Cl)c1", "target": "Monoglyceride lipase (MGLL, Homo sapiens, UniProt Q99685)", "assay": "enzyme activity, inhibitor, fluorescence", "IC50 [nM]": 5.15}
{"SMILES": "Fc1ccccc1Nc1nc(-c2ccncc2)nc2c1CNCC2", "target": "TOP2A", "assay": "enzyme activity, inhibitor", "IC50 [nM]": 4500}
{"SMILES": "Cc1n[nH]c2ccc3nc(-c4ccc(C(=O)NCCN(C)C)cc4)c4c(c3c12)CCCCC4", "target": "Receptor-type tyrosine-protein kinase FLT3 (FLT3, Homo sapiens, UniProt P36888, F691L)", "assay": "enzyme activity, inhibitor", "IC50 [nM]": 104}
{"SMILES": "CNC(=O)c1ccc(C(=O)Nc2ccc3c(=O)[nH]c(-c4ccc(C(C)(C)O)cc4)nc3c2)cc1", "target": "TNKS2", "assay": "enzyme activity, inhibitor", "IC50 [nM]": 30.4}
{"SMILES": "CN(C)CCNC(=O)c1ccc(-c2nc3ccc4[nH]ncc4c3c3c2CCCC3)c(F)c1", "target": "FLT3 ITD", "assay": "enzyme activity, inhibitor", "IC50 [nM]": 112}
{"SMILES": "CNc1cccc(Nc2nc(-c3ccncc3)nc3c2CNCC3)c1", "target": "TOP2A", "assay": "enzyme activity, inhibitor", "IC50 [nM]": 160000}
{"SMILES": "CN(C)CCNC(=O)c1ccc(-c2nc3ccc4[nH]ncc4c3c3c2CCCCC3)cc1", "target": "Receptor-type tyrosine-protein kinase FLT3 (FLT3, Homo sapiens, UniProt P36888)", "assay": "enzyme activity, inhibitor", "IC50 [nM]": 48}
{"SMILES": "COc1cc(-c2ccccc2)ncc1C(=O)Nc1ccc2c(=O)[nH]c(-c3ccc(C(C)(C)O)cc3)nc2c1", "target": "TNKS2", "assay": "enzyme activity, inhibitor", "IC50 [nM]": 3.46}
{"SMILES": "CCCCCCC#Cc1cncc(-c2nnc(SCc3cc([N+](=O)[O-])cc([N+](=O)[O-])c3)n2CCOC2OC(CN)C(O)C2O)c1 (stereo not drawn)", "target": "mraY (Staphylococcus aureus, UniProt Q2FZ93)", "assay": "enzyme activity, inhibitor", "IC50 [nM]": 78000}
